Values after ≈ are worked out from the molar mass of the structure shown.
How the values were obtained:
Format in all cases: functional
[1] = system: Talaromyces marneffei; assay: Antifungal activity against Penicillium marneffei after 48 hrs by two fold dilution technique
Method in brief: (§1)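 Broth MIC. Broth with log two-fold serial dilutions of compound was inoculated with about 1.6 × 10⁴–6 × 10⁴ c.f.u./ml of fungus and incubated 48 h at 35 °C. MIC is the lowest concentration arresting fungal growth.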

[2] = system: Staphylococcus aureus; assay: Antibacterial activity against Staphylococcus aureus ATCC 25923 after 24 hrs by disc diffusion method
Method in brief: (§2)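 Agar disc diffusion. A standard inoculum of […] c.f.u./ml (0.5 McFarland) was spread evenly on agar. 6 mm Whatman no. 1 paper discs, dry-heat sterilized (140 °C, 1 h), were soaked in test compound and placed on nutrient agar. Plates were inverted and incubated 24 h at 37 °C. Read-out: diameter of the inhibition zone.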

[3] = system: Streptococcus pyogenes; assay: Antibacterial activity against Streptococcus pyogenes after 24 hrs by two fold dilution technique
Method in brief: (§3)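 Broth dilution MIC. Nutrient broth held log two-fold serial dilutions of compound and was inoculated with about 5 × 10⁵ c.f.u./ml of actively dividing bacteria. Incubation was 24 h at 37 °C, with growth checked visually and spectrophotometrically. MIC is the lowest concentration arresting growth.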

[4] = system: Staphylococcus aureus; assay: Antibacterial activity against Staphylococcus aureus ATCC 25923 after 18 to 24 hrs
[5] = system: Streptococcus pyogenes; assay: Antibacterial activity against Streptococcus pyogenes after 18 to 24 hrs
[6] = system: Klebsiella pneumoniae; assay: Antibacterial activity against Klebsiella pneumoniae after 24 hrs by disc diffusion method; method in brief: as §2
[7] = system: Talaromyces marneffei; assay: Ratio of MFC to MIC for Penicillium marneffei
Method in brief: (§4)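 MFC: 0.1 ml from each MIC tube was spread on agar and colonies were counted after 48 h at 35 °C. MFC is the lowest concentration killing 99.9% of the inoculum. The MFC/MIC ratio was then calculated to classify activity as fungistatic or fungicidal.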

[8] = system: Trichophyton mentagrophytes; assay: Antifungal activity against Trichophyton mentagrophytes after 48 hrs by two fold dilution technique; method in brief: as §1
[9] = system: Streptococcus pyogenes; assay: Antibacterial activity against Streptococcus pyogenes after 24 hrs by disc diffusion method; method in brief: as §2
[10] = system: Pseudomonas aeruginosa; assay: Antibacterial activity against Pseudomonas aeruginosa ATCC 27853 after 24 hrs by disc diffusion method; method in brief: as §2
[11] = system: Candida albicans; assay: Antifungal activity against Candida albicans after 48 hrs by disk diffusion method
Method in brief: (§5)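 Agar well diffusion with compounds in DMSO. The dish was lawned with a saline spore suspension, excess decanted, and dried 1 h at 37 °C. Wells were punched. Read-out: inhibition zone in mm. Griseofulvin served as standard and DMSO as negative control.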

[12] = system: Talaromyces marneffei; assay: Antifungal activity against Penicillium marneffei after 48 hrs by disk diffusion method; method in brief: as §5
[13] = system: Escherichia coli; assay: Antibacterial activity against Escherichia coli ATCC 25922 after 24 hrs by two fold dilution technique; conditions: ATCC 25922, 24 h; method in brief: as §3
[14] = system: Trichophyton mentagrophytes; assay: Antifungal activity against Trichophyton mentagrophytes after 48 hrs by disk diffusion method; method in brief: as §5
[15] = system: Aspergillus fumigatus; assay: Antifungal activity against Aspergillus fumigatus after 48 hrs by two fold dilution technique; method in brief: as §1
[16] = system: Klebsiella pneumoniae; assay: Antibacterial activity against Klebsiella pneumoniae after 18 to 24 hrs
[17] = system: Pseudomonas aeruginosa; assay: Antibacterial activity against Pseudomonas aeruginosa ATCC 27853 after 24 hrs by two fold dilution technique; conditions: ATCC 27853, 24 h; method in brief: as §3
[18] = system: Staphylococcus aureus; assay: Antibacterial activity against Staphylococcus aureus ATCC 25923 after 24 hrs by two fold dilution technique; conditions: ATCC 25923, 24 h; method in brief: as §3
[19] = system: Candida albicans; assay: Ratio of MFC to MIC for Candida albicans; method in brief: as §4
[20] = system: Candida albicans; assay: Antifungal activity against Candida albicans after 48 hrs by two fold dilution technique; method in brief: as §1
[21] = system: Klebsiella pneumoniae; assay: Antibacterial activity against Klebsiella pneumoniae after 24 hrs by two fold dilution technique; method in brief: as §3
[22] = system: Escherichia coli; assay: Antibacterial activity against Escherichia coli ATCC 25922 after 18 to 24 hrs
[23] = system: Aspergillus fumigatus; assay: Ratio of MFC to MIC for Aspergillus fumigatus; method in brief: as §4
[24] = system: Escherichia coli; assay: Antibacterial activity against Escherichia coli ATCC 25922 after 24 hrs by disc diffusion method; method in brief: as §2
[25] = system: Pseudomonas aeruginosa; assay: Antibacterial activity against Pseudomonas aeruginosa ATCC 27853 after 18 to 24 hrs
[26] = system: Aspergillus fumigatus; assay: Antifungal activity against Aspergillus fumigatus after 48 hrs by disk diffusion method; method in brief: as §5
[27] = system: Trichophyton mentagrophytes; assay: Ratio of MFC to MIC for Trichophyton mentagrophytes; method in brief: as §4

MIC [1] [µg/mL] | MIC [3] [µg/mL] | MIC [8] [µg/mL] | MIC [15] [µg/mL] | MIC [20] [µg/mL] | SMILES | MFC [1] [µg/mL] | diameter of the inhibition zone (DIZ) [2] [mm] | MBC [4] [µg/mL] | MBC [5] [µg/mL] | Ratio [7] | MFC [8] [µg/mL] | diameter of the inhibition zone (DIZ) [11] [mm] | diameter of the inhibition zone (DIZ) [12] [mm] | diameter of the inhibition zone (DIZ) [14] [mm] | MFC [15] [µg/mL] | Ratio [19] | MFC [20] [µg/mL] | Ratio [23] | diameter of the inhibition zone (DIZ) [26] [mm] | Ratio [27] | further results
12.5 (≈ 30.2 µM) | 6.25 (≈ 15.1 µM) | 12.5 (≈ 30.2 µM) | 12.5 (≈ 30.2 µM) | 25 (≈ 60.4 µM) | CCCCCC[C@@H](O)C/C=C\CCCCCCCc1nnc(Nc2ccccc2)o1 | 100 (≈ 242 µM) | 20.2 | 12.5 (≈ 30.2 µM) | 12.5 (≈ 30.2 µM) | 8 | 50 (≈ 121 µM) | 23.3 | 13.9 | 17.5 | 50 (≈ 121 µM) | 4 | 100 (≈ 242 µM) | 4 | 20.7 | 4 | diameter of the inhibition zone (DIZ) [6]: 19.7 mm; diameter of the inhibition zone (DIZ) [9]: 21.2 mm; diameter of the inhibition zone (DIZ) [10]: 25.6 mm; MIC [13]: 6.25 µg/mL (≈ 15.1 µM); MBC [16]: 6.25 µg/mL (≈ 15.1 µM); MIC [17]: 6.25 µg/mL (≈ 15.1 µM); MIC [18]: 6.25 µg/mL (≈ 15.1 µM); MIC [21]: 6.25 µg/mL (≈ 15.1 µM); MBC [22]: 25 µg/mL (≈ 60.4 µM); diameter of the inhibition zone (DIZ) [24]: 22.8 mm; MBC [25]: 50 µg/mL (≈ 121 µM)
25 (≈ 60.4 µM) | 6.25 (≈ 15.1 µM) | 25 (≈ 60.4 µM) | 25 (≈ 60.4 µM) | 12.5 (≈ 30.2 µM) | CCCCC/C=C\CC[C@H](O)CCCCCCCc1nnc(Nc2ccccc2)o1 | 100 (≈ 242 µM) | 21.1 | 12.5 (≈ 30.2 µM) | 25 (≈ 60.4 µM) | 4 | 50 (≈ 121 µM) | 23.2 | 16.3 | 18.7 | 50 (≈ 121 µM) | 2 | 25 (≈ 60.4 µM) | 2 | 21.6 | 2 | diameter of the inhibition zone (DIZ) [6]: 20.2 mm; diameter of the inhibition zone (DIZ) [9]: 20.1 mm; diameter of the inhibition zone (DIZ) [10]: 19.4 mm; MIC [13]: 6.25 µg/mL (≈ 15.1 µM); MBC [16]: 25 µg/mL (≈ 60.4 µM); MIC [17]: 6.25 µg/mL (≈ 15.1 µM); MIC [18]: 12.5 µg/mL (≈ 30.2 µM); MIC [21]: 6.25 µg/mL (≈ 15.1 µM); MBC [22]: 25 µg/mL (≈ 60.4 µM); diameter of the inhibition zone (DIZ) [24]: 21.6 mm; MBC [25]: 50 µg/mL (≈ 121 µM)
12.5 (≈ 41.7 µM) | 12.5 (≈ 41.7 µM) | 12.5 (≈ 41.7 µM) | 25 (≈ 83.5 µM) | 25 (≈ 83.5 µM) | C=CCCCCCCCCc1nnc(Nc2ccccc2)o1 | 25 (≈ 83.5 µM) | 17.7 | 25 (≈ 83.5 µM) | 50 (≈ 167 µM) | 2 | 50 (≈ 167 µM) | 24.2 | 15.2 | 16.9 | 100 (≈ 334 µM) | 2 | 50 (≈ 167 µM) | 4 | 20.8 | 4 | diameter of the inhibition zone (DIZ) [6]: 16.8 mm; diameter of the inhibition zone (DIZ) [9]: 18 mm; diameter of the inhibition zone (DIZ) [10]: 17.3 mm; MIC [13]: 12.5 µg/mL (≈ 41.7 µM); MBC [16]: 25 µg/mL (≈ 83.5 µM); MIC [17]: 12.5 µg/mL (≈ 41.7 µM); MIC [18]: 6.25 µg/mL (≈ 20.9 µM); MIC [21]: 12.5 µg/mL (≈ 41.7 µM); MBC [22]: 50 µg/mL (≈ 167 µM); diameter of the inhibition zone (DIZ) [24]: 19.8 mm; MBC [25]: 50 µg/mL (≈ 167 µM)
6.25 (≈ 17.7 µM) | – | 6.25 (≈ 17.7 µM) | 6.25 (≈ 17.7 µM) | 6.25 (≈ 17.7 µM) | COC1=CC(=O)C[C@@H](C)[C@]12Oc1c(Cl)c(OC)cc(OC)c1C2=O [GRISEOFULVIN] | 12.5 (≈ 35.4 µM) | – | – | – | 2 | 12.5 (≈ 35.4 µM) | 30 | 20 | 24 | 12.5 (≈ 35.4 µM) | 2 | 12.5 (≈ 35.4 µM) | 2 | 27 | 2 | –

Reference: ChEMBL document CHEMBL1155415, “Synthesis, characterization, and in vitro antimicrobial activities of 5-alkenyl/hydroxyalkenyl-2-phenylamine-1,3,4-oxadiazoles and thiadiazoles” (2010)
